# Assay outcomes: PubChem BioAssay, several laboratories
# Rows were chosen to be rich in hits. Some 4.5% of all compounds tested hit in one or more screens of this group.
# MDM2 E3 inh: Mdm2 E3 ligase (human) inhibition; Q00987; AID 1230; cell-based MDM2 ubiquitination luciferase reporter, 2 h; 0 = plate control, 100 = twice control, blank-subtracted; actives 0.11% (n = 210,000); signal enhancement, % at 5 µM;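 active = signal enhancement of 30% or more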;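 also: luminescence tracks abundance of the self-degrading MDM2-luciferase fusion protein; higher signal means inhibition of MDM2 E3 ligase activity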
#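 Buffer or medium: Cells held in DMEM | Assay system: Stable mammalian line carrying autodegrading MDM2–luciferase fusion reporter | Quantity: 2000 cells/well | Times: 4 h settle plus 2 h compound, 37 °C | Doses: One concentration, 5 µM, with 0.2% DMSO | Technique: Luminescence with SteadyLite reagent, 15 min at room temperature | Benchmarks: Plate controls and plate blanks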
# STAT1 act: activators of IFN-gamma induced STAT1 signaling. NIH 3T3 STAT1-luciferase reporter, luminescence; 100% = IFN-gamma alone, no compound. activation (% of control), % at 5.5 µM. actives 2.6% (n = 200,000);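 active = activation above the screen-wide mean activation plus 3 SD, cut at about 130% in these data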;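 also: raw ratio to IFN-gamma control signal so 100% means no change and 0% no light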
# PERK inh: inhibitors of human PERK kinase; CHO PERK-DD fusion, SEAP luminescence translation reporter; inhibition, % at 5.6 µM; actives 0.17% (n = 220,000);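 active = inhibition above the mean inhibition of all tested compounds plus 3 SD, set separately per screening campaign, cut at about 2.9% in these data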;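 also: PERK kinase domain activated by AP20187 dimerizer at 100 nM; 0% = DMSO with dimerizer and 100% = rapamycin at 8.4 µM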
# NF-kB neuron act: raises NF-kB expression in human neuronal cells; NF-kB reporter expression; active compounds read high; fold change at 12.5 µM; actives 1.6% (n = 190,000); AID 1239; in the data active = fold change above about 3.3
# AHR act: human AHR activation; P35869; AHR-responsive luciferase reporter cells, luminescence; activation, % at 5 µM; actives 2.5% (n = 320,000); in the data active = activation above about 47%;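 also: 0% = vehicle wells and 100% = reference agonist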
# APP 5'UTR act: activates APP 5'UTR luciferase reporter; SH-SY5Y APP 5'UTR luciferase reporter, luminescence; zero percent = DMSO vehicle wells; activation, % at 2 µM; actives 1% (n = 190,000); AID 1276;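 active = activation above a set limit, based on mean plus 3 SD of controls, cut at about 140% in these data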
# * = called active by the depositor; . = no result given.
SMILES,MDM2 E3 inh,STAT1 act,PERK inh,NF-kB neuron act,AHR act,APP 5'UTR act
COCCNC(=S)N/N=C(\C)c1cc2ccccc2o1,5,94,0,1.1,68*,4
CC1CCN(c2nc3ccc(C(=O)N4CCN(Cc5ccccc5)CC4)cc3s2)CC1,-15,130*,-1,1.4,-3,59
CCN(CC)CCCNC(=O)c1cc2c(-c3cccc(OC)c3)nn(C)c2s1,.,.,.,.,13,.
COCCOC(=O)C(CC(=O)O)NCc1ccco1 (stereo unspecified),-14,.,4.0*,.,1,.
Cc1ccc(S(=O)(=O)Nc2ccc3c(c2)C(=O)N([C@H](C)CO)C[C@H](C)[C@@H](CN(C)C(=O)Nc2ccc(C(F)(F)F)cc2)O3)cc1,.,.,.,.,-1,.
CS/C(N)=N/N=C/c1cc(Br)cc(Br)c1O,-2,.,1,.,66*,.
O=C(CSc1nnc2ccccn12)Nc1ccc2c(c1)OCO2,7,118,0,1.3,20,-15
Cc1ccc(-n2[nH]c(C)c(/C=C3/C=Nc4ccccc43)c2=O)cc1C,1,99,0,1.3,60*,-11
Cc1ccccc1N=C1NC(=O)/C(=C/c2cccn2C)S1,-1,.,0,.,1,.
O=C(/C=C/Nc1ccc([N+](=O)[O-])cc1Br)c1cccc2ccccc12,6,96,1,1.7,9,149*
Cc1ccc(N2C(=O)[C@@H]3[C@H](C2=O)[C@H]2C=CC=NN2[C@@H]3C(=O)Nc2ccc(Cl)cc2)cc1,-8,93,1,1.1,19,27
Cc1cc2cc(C)c(NCCNC(=O)c3cccc(F)c3)nc2cc1C,.,109,1,.,56*,24
O=C(Nc1nccs1)c1ccc(-c2ccc(F)cc2)o1,-1,129*,0,3.1,4,157*
CC(C)CC(=O)Nc1cccc(-c2cn3ccsc3n2)c1,-19,114,-1,1.4,13,32
Cc1ccc(NC(=O)Nc2ccc(F)cc2)nc1,-7,136*,0,2.1,4,35
CCOC(=O)C1CCN(C(=S)Nc2cc(C)ccc2C)CC1,98*,94,2,1.3,1,14
C(=N\Nc1ncnc2ccccc12)/c1ccccc1,-34,132*,0,6*,46,63
CC(C)N(Cc1cn(C)nc1-c1cccc(Cl)c1)Cc1nccn1C,-16,103,2,1.1,1,5
CC(=O)c1cccc(NC(=S)NC(=O)c2ccccc2Br)c1,3,114,0,1.2,12,-10
C=CCOc1c(CNc2cccc(C(=O)O)c2)cccc1OC,-21,145*,1,1.9,21,56
COc1ccccc1Nc1nc(-c2cccc([N+](=O)[O-])c2)cs1,-14,.,0,.,79*,.
CCOC(=O)c1c(C)[nH]c(C)c1S(=O)(=O)N(C)CC(=O)NCc1ccc(F)cc1,.,.,.,.,2,.
CCC1c2ccc(C)n2CCN1C(=O)Nc1ccccc1OC (stereo unspecified),7,106,-1,1.3,48*,17
O=C(CCCSc1nc2ccccc2s1)NCc1ccc2c(c1)OCO2,12,97,0,0.97,50*,-9
O=C(O)C1=C[C@H](c2ccc(C(F)(F)F)cc2)C[C@H](OCCCCO)O1,.,.,.,.,3,.
SMILES,MDM2 E3 inh,STAT1 act,PERK inh,NF-kB neuron act,AHR act,APP 5'UTR act
CC(OC(=O)CCc1nc2ccccc2c(=O)[nH]1)C(=O)c1ccc(C(C)(C)C)cc1 (stereo unspecified),-8,108,-1,5.8*,6,20
CCCCN(CC)C(=O)c1cc2c(=O)n3cccc(C)c3nc2s1,.,.,.,.,28,.
CN(c1nc2ccccc2nc1Cl)S(=O)(=O)c1ccccc1,.,.,.,.,2,.
CC(=O)N1c2ccccc2Oc2cc3ccccc3cc21,-1,93,1,1.6,65*,.
COc1cc(NC(=O)c2ccc(F)cc2)c(OC)cc1NC(=O)CN1CCOCC1,-4,95,0,0.59,33,20
Cc1c(C#N)c(O)n(CCO)c(=O)c1N=Nc1ccc(S(N)(=O)=O)cc1,-19,95,-1,1,1,14
COc1ccc2sc(-c3ccc(N(C)C)cc3)c(C#CC(C)(C)O)c2c1,.,.,.,.,28,.
Cc1cccc(/C(N)=N/OC(=O)N2CCOCC2)c1,-9,116,0,1.6,3,19
CC1=C(C(N)=O)S(=O)(=O)c2ccccc21,.,.,3.1*,.,1,.
O=C(NCc1ccccn1)NC1CCCCC1,1,102,0,1.2,-6,-3
NS(=O)(=O)c1ccc(CCN2C(=O)CCC2=O)cc1,.,.,.,.,1,.
O=C(CN(C(=O)CCC(=O)Nc1nccs1)c1cccc(F)c1)NCc1ccccc1,.,.,.,.,2,.
Cc1ccc(-n2c(C)cc(C3=NNC(=NC4CC4)SC3)c2C)cc1C,-35,122,0,0.58,51*,155*
O=c1c2cc(-c3ccccc3)sc2ncn1/N=C/c1ccco1,-21,129*,0,2.4,0,20
Cc1cc(C)n2nc(C(=O)OCC(=O)NCc3ccccc3)nc2n1,.,.,.,.,0,.
Oc1cccc(-c2nc3ccc4ccccc4c3c3c2CCC3)c1,0,142*,0,3.8*,7,88
Cc1ccc(Nc2nnc(SCc3cc(=O)n4ccsc4n3)s2)c(C)c1,-9,94,-1,0.88,48*,-4
CC(C)(C)c1nnc(NC(=S)Nc2ccccc2)s1,-7,140*,0,3.6*,1,92
CCN(C[C@H]1N[C@@](C)(C(=O)OC)[C@H]2C(=O)N(C)C(=O)[C@@H]12)C(=O)Nc1ccc(Cl)cc1,.,.,.,.,0,.
Clc1ccc(-c2nc3nc4ccccc4nc3n2Cc2ccco2)cc1,-23,127,0,3.7*,53*,51
Cc1ccc2nc(-c3ccc(NC(=O)COC(=O)c4cncc(Br)c4)cc3)sc2c1,-37,144*,1,6.5*,.,152*
Nc1ccc(-c2nc3ccccc3s2)cn1,.,.,.,.,14,.
COC(=O)c1ccc(CSC2=NCCS2)cc1,-9,130*,1,1.9,-1,61
CC(C)(C)c1ccc(OCC(O)CSc2ncn[nH]2)cc1 (stereo unspecified),-2,134*,0,1.6,-1,16
O=C(COc1ccccc1[N+](=O)[O-])N1CCCc2ccccc21,.,.,.,.,12,.
SMILES,MDM2 E3 inh,STAT1 act,PERK inh,NF-kB neuron act,AHR act,APP 5'UTR act
COc1cccc2c(N/N=C/c3ccc(O)c(O)c3)cc(C)nc12,.,.,.,.,10,.
COc1ccc([N+](=O)[O-])cc1NC(=O)c1ccc(Br)s1,-15,92,2,1.3,52*,-11
CNC(=S)N1CCC(c2nc3ccccc3s2)CC1,6,102,0,1.4,-2,25
O=c1[nH]c(N/N=C/c2ccccc2)nc2ccccc12,-17,145*,0,3,20,140*
COc1ccc(C2=NOC(Cn3nc(C(=O)O)cc3-c3ccccc3)C2)cc1 (stereo unspecified),.,.,.,.,0,.
CCOC(=O)c1c2n(c3ccc(OC(C)=O)cc13)CCC2,-6,103,1,1.1,48*,-3
